These results are taken from ChEMBL document CHEMBL1126168, “Benzazepinone calcium channel blockers. 3. Synthesis and structure-activity studies of 3-alkylbenzazepinones” (J Med Chem, 1992).

Structures are written as SMILES.

The species named for one test is Oryctolagus cuniculus. Put plainly: In vitro evaluation for the vasorelaxant effects in circumferential strips of potassium-depolarized rabbit aorta. (IC50 in rabbit aorta strips contracted with KCl). The class given is functional.
Test [1] is described as follows: In vivo evaluation for the percentage decrease in blood pressure at 135 umol/kg administered through oral route in spontaneously hypertensive rats and observed for 12-18 h. The class given is functional, Rattus norvegicus. Put shortly: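 Spontaneously hypertensive rats, n = 5, dosed orally at 135 μmol/kg; blood pressure followed and reported as percent decrease over the 0-6, 6-12 and 12-18 h intervals after dosing.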

Test [2] is described as follows: In vivo evaluation for the percentage decrease in blood pressure at 45 umol/kg administered through oral route in spontaneously hypertensive rats and observed for 0-6 h.
A short description of test [3]: In vivo evaluation for the percentage decrease in blood pressure at 45 umol/kg administered through oral route in spontaneously hypertensive rats and observed for 6-12 h.
A short description of test [4]: (§1) In vitro inhibition [3H]diltiazem binding to calcium channels in isolated guinea pig skeletal muscle microsomal preparations. Type of test: microsomes, Cavia porcellus, Muscle tissue, Microsome.
Test [5] is described as follows: In vivo evaluation for the percentage decrease in blood pressure at 45 umol/kg administered through oral route in spontaneously hypertensive rats and observed for 12-18 h.
The species named for the next test is Cavia porcellus. The description is as §1. The following applies: Muscle tissue, Microsome, concentration not given here. The class given is microsomes.

By IC50 is commonly meant the concentration needed to halve the response being measured. Low values mean greater potency, high ones weaker potency. As for `CCC[C@H]1C(=O)N(CCN(C)C)c2ccc(C(F)(F)F)cc2C[C@H]1c1ccc(OC)cc1.Cl`, inhibition in the test listed under Oryctolagus cuniculus was half-maximal at 1200 nM (IC50). Also, the Decrease stood at 8% in test [1], 6% in test [2] and 5% in test [3].
`COc1ccc([C@@H]2Cc3c(cccc3C(F)(F)F)N(CCN(C)C)C(=O)[C@H]2C)cc1.Cl`: the results for the Decrease in test [1], in test [2] and in test [3] were 8%, 12% and 9%, respectively.
As usually defined, the Kd is the equilibrium constant for the complex coming apart. Regarding `COc1ccc([C@@H]2Cc3c(ccc(Br)c3OC)N(CCN(C)C)C(=O)[C@@H]2C)cc1.Cl`, in test [4], the Kd amounted to 120 nM. Further, the IC50 in the test filed under Oryctolagus cuniculus was found to be 90 nM. Moreover, the results for the Decrease in test [1], in test [2] and in test [3] were 14%, 9% and 12%, respectively.
In the case of `COc1ccc([C@@H]2Cc3c(cccc3C(F)(F)F)N(CCN(C)C)C(=O)[C@@H]2OC(C)=O)cc1`, the values for the Decrease in test [2], in test [3] and in test [5] were 17%, 12% and 12%, respectively.
For the compound `C=CC[C@H]1C(=O)N(CCN(C)C)c2ccc(C(F)(F)F)cc2C[C@H]1c1ccc(OC)cc1.Cl`, in the test filed under Oryctolagus cuniculus, the IC50 amounted to 240 nM. Further, the Decrease was 23% in test [2], 28% in test [3] and 30% in test [5].
On the same counts, the results for `C=CCC1C(=O)N(CCN(C)C)c2cccc(C(F)(F)F)c2CC1c1ccc(OC)cc1.Cl` (centres undefined) are 100 nM, 24%, 27% and 29%.
`CCC[C@H]1C(=O)N(CCN(C)C)c2ccccc2C[C@H]1c1ccc(OC)cc1.Cl`: the Kd in test [4] turned out to be 250 nM. The Decrease in test [1] is on record as 12%; in test [2], 10%; in test [3] it was 11%.
With `COc1ccc([C@@H]2Cc3c(OC)cccc3N(CCN(C)C)C(=O)[C@@H]2C)cc1.Cl`, the Kd in test [4] worked out at 400 nM. Also, the results for the Decrease in test [1], in test [2] and in test [3] were 8%, 7% and 10%, respectively.
For `COc1ccc([C@@H]2Cc3cc(Cl)ccc3N(CCN(C)C)C(=O)[C@@H]2C)cc1`, the Kd in test [4] came out at 670 nM. The IC50 in the test listed under Oryctolagus cuniculus came to 150 nM. Moreover, the Decrease was 11% in test [1], 12% in test [2] and 13% in test [3].
On to `C=CC[C@H]1C(=O)N(CCN(C)C)c2ccccc2C[C@H]1c1ccc(OC)cc1.Cl`, for which the Decrease in test [1] is listed as 18%; in test [2], 25%; in test [3], 23%.
On the same counts, the results for `CC[C@H]1C(=O)N(CCN(C)C)c2cccc(C(F)(F)F)c2C[C@H]1c1ccc(OC)cc1.Cl` are 15%, 24% and 19%.
For `C=CC[C@H]1C(=O)N(CCN(C)C)c2cccc(C(F)(F)F)c2C[C@H]1c1ccc(OC)cc1.Cl` (relative stereo), the IC50 in the test filed under Oryctolagus cuniculus came out at 77 nM. Also, the Decrease in test [1] is listed as 27%; in test [2], 33%; in test [3], 32%.
As for `C=CC[C@H]1C(=O)N(CCN(C)C)c2ccc(Cl)cc2C[C@H]1c1ccc(OC)cc1`, the Kd in test [4] is 5040 nM. Inhibition in the test listed under Oryctolagus cuniculus was half-maximal at 160 nM (IC50). For the same compound, the Decrease in test [1] is on record as 25%; in test [2], 23%; in test [3], 23%.
Turning to `CC[C@H]1C(=O)N(CCN(C)C)c2ccc(Cl)cc2C[C@H]1c1ccc(OC)cc1`, inhibition in the test listed under Oryctolagus cuniculus was half-maximal at 280 nM (IC50). Also, the Decrease in test [1] came to 21%; in test [2], 20%; in test [3], 22%.
On the same counts, the results for `COc1ccc([C@@H]2Cc3cc(C(F)(F)F)ccc3N(CCN(C)C)C(=O)[C@@H]2C)cc1.Cl` are 1230 nM, 25%, 23% and 23%.
`COc1ccc([C@@H]2Cc3c(cccc3C(F)(F)F)N(CCN(C)C)C(=O)[C@H]2C)cc1`: the results for the Decrease in test [2], in test [3] and in test [5] were 24%, 23% and 17%, respectively.
As to `CCC[C@H]1C(=O)N(CCN(C)C)c2cccc(C(F)(F)F)c2C[C@H]1c1ccc(OC)cc1.Cl`, the Decrease was 14% in test [2], 19% in test [3] and 24% in test [5].
For `COc1ccc([C@@H]2Cc3c(ccc(SC)c3OC)N(CCN(C)C)C(=O)[C@@H]2C)cc1.Cl`, in the test listed under Oryctolagus cuniculus, 70 nM corresponded to half-maximal inhibition (IC50). Besides, the figures for the Decrease in test [1], in test [2] and in test [3] were 14%, 18% and 15%, respectively.
On to `COc1ccc([C@@H]2Cc3c(cccc3C(F)(F)F)N(CCN(C)C)C(=O)[C@@H]2Cc2ccccc2)cc1`, for which the values for the Decrease in test [1], in test [2] and in test [3] were 6%, 14% and 8%, respectively.
Take `COc1ccc([C@@H]2Cc3ccccc3N(CCN(C)C)C(=O)[C@@H]2C)cc1.Cl`: in the test filed under Oryctolagus cuniculus, 1100 nM corresponded to half-maximal inhibition (IC50). Besides, the Decrease in test [1] turned out to be 8%; in test [2], 6%; in test [3] it was 4%.
In turn, `CC[C@H]1C(=O)N(CCN(C)C)c2cccc(Cl)c2C[C@H]1c1ccc(OC)cc1` had an IC50 in the test listed under Oryctolagus cuniculus of 80 nM. In addition, the results for the Decrease in test [2], in test [3] and in test [5] were 14%, 18% and 7%, respectively.
A word on the inhibition: it is the percentage by which the read-out fell short of the control. As to `COc1ccc([C@@H]2Cc3c(cccc3C(F)(F)F)N(CCN(C)C)C(=O)[C@@H]2C)cc1`, in the test filed under Cavia porcellus, the inhibition was determined as 90%. 80 nM corresponded to half-maximal inhibition in the test listed under Oryctolagus cuniculus (IC50). The Decrease was 22% in test [1], 28% in test [2] and 22% in test [3].
`COc1ccc([C@@H]2Sc3cc(Cl)ccc3N(CCN(C)C)C(=O)[C@@H]2OC(C)=O)cc1` [CLENTIAZEM]: the IC50 in the test listed under Oryctolagus cuniculus turned out to be 100 nM. The results for the Decrease in test [2], in test [3] and in test [5] were 29%, 16% and 22%, respectively.
